The values below come from the array DNA melting data of Ke et al. (doi:10.1101/2024.01.08.574731).

The nature of series [1]: melting temperature; fluorescence melt of hairpins on a sequencing array, two-state fit, raised by 9.35 °C to match UV melts. The following applies: sodium 0.088 M. In short, it runs like this:
(§1)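 Cy3 signals were normalised both to pre-quench Cy3 and to control constructs. They came from library hairpins carrying annealed Cy3 and quencher oligos on a sequenced MiSeq flow cell, imaged in 50 mM Na-HEPES pH 8.0, 25 mM NaCl, in 2.5 °C steps up to 60 °C. Bootstrapped two-state fits gave melting temperature and folding enthalpy, and four replicates were combined by inverse variance. Fitted temperatures were then raised by 9.35 °C to match UV melts.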

A short description of series [2]: folding enthalpy; higher = less favourable; fluorescence melt of hairpins on a sequencing array, two-state fit. The following applies: sodium 0.088 M. The gist of the method:
as §1

GCCTGGGGAAACTCAGGC (((((.(....).))))): in series [1], the Tm was found to be 58.4 °C. Further, in series [2], the folding enthalpy is -36 kcal/mol.

As for GCCTGTACGAAAGTAGGC (((..(((....)))))), the Tm in series [1] was 48.9 °C. Besides, in series [2], the folding enthalpy was -29.1 kcal/mol.

On to GCCTGTGGAAACACGGGC (((.(((....))).))), for which the Tm in series [1] turned out to be 61.9 °C. The folding enthalpy in series [2] was -41 kcal/mol.

On to GCCTTAACGAAAGTTGGC (((..(((....)))))), for which the Tm in series [1] was 43.7 °C. For the same sequence, in series [2], the folding enthalpy was -26.5 kcal/mol.

As for GCCTTACCGAAAGGTGGC (((..(((....)))))), the Tm in series [1] was 48.8 °C. Moreover, the folding enthalpy in series [2] was -23.6 kcal/mol.

Regarding GCCTTATCGAAAGATGGC (((..(((....)))))), the Tm in series [1] came out at 42.6 °C. For the same sequence, in series [2], the folding enthalpy is -28.7 kcal/mol.

As to GCCTTCCCGAAAGGGGGC (((..(((....)))))), in series [1], the Tm turned out to be 47.7 °C. Further, the folding enthalpy in series [2] was -17.2 kcal/mol.

On to GCCTTCGAAAGAAAGGGC ((((((....)))..))), for which, in series [1], the Tm turned out to be 43.1 °C. Further, the folding enthalpy in series [2] was -29.4 kcal/mol.

Take GCCTTCGAAAGAAATGGC ((((((....)))..))): in series [1], the Tm came out at 38.5 °C. The folding enthalpy in series [2] is -24.6 kcal/mol.

As to GCCTTCGAAAGAACCGGC ((((((....)))..))), the Tm in series [1] is 33.9 °C. Moreover, the folding enthalpy in series [2] is -19.4 kcal/mol.

For GCCTTCGAAAGAATAGGC ((((((....)))..))), in series [1], the Tm is 44.8 °C. Also, the folding enthalpy in series [2] is -28.8 kcal/mol.

Turning to GCCTTCGGAAACGAAAGC ((.((((....)))).)), the Tm in series [1] stood at 40.4 °C. Also, the folding enthalpy in series [2] is -22 kcal/mol.

For GCCTTCGGAAACGGAGGC ((((.((....)).)))), the Tm in series [1] was 58.6 °C. In addition, the folding enthalpy in series [2] was -40.4 kcal/mol.

As to GCCTTGCGAAAGCAGGC (((.(((....)))))), the Tm in series [1] amounted to 66.7 °C. Also, the folding enthalpy in series [2] is -24 kcal/mol.

Consider GCCTTGCGAAAGCCACGC ((.(.((....)).).)), for which, in series [1], the Tm amounted to 46.8 °C. Besides, the folding enthalpy in series [2] was -7.87 kcal/mol.

As for GCCTTGCGAAAGCGACGC ((.(.((....)).).)), the Tm in series [1] amounted to 48.2 °C. The folding enthalpy in series [2] was -10.5 kcal/mol.

As for GCCTTGCGAAAGCTCGGC (((..((....))..))), the Tm in series [1] came out at 53.1 °C. The folding enthalpy in series [2] is -21.9 kcal/mol.

As to GCCTTGCGAAAGCTGGGC (((..((....))..))), the Tm in series [1] amounted to 62.6 °C. Moreover, the folding enthalpy in series [2] was -25.9 kcal/mol.

In the case of GCCTTTGAAAAAAGGC ((((((....)))))), the Tm in series [1] amounted to 59.2 °C. Also, in series [2], the folding enthalpy was -32.6 kcal/mol.

As for GCCTTTGGAAACAGAGGC ((((.((....)).)))), the Tm in series [1] was 48.2 °C. In addition, the folding enthalpy in series [2] was -31.1 kcal/mol.

Regarding GCGAAACTTCGC ((((....)))), the Tm in series [1] came to 51.1 °C. Moreover, in series [2], the folding enthalpy is -19.9 kcal/mol.

With GCGAAAGCTCGC ((((....)))), the Tm in series [1] was determined as 56.8 °C. Further, in series [2], the folding enthalpy is -11 kcal/mol.

As for GCGAAATCGAAAGATCGC (((..(((....)))))), the Tm in series [1] came out at 47.5 °C. The folding enthalpy in series [2] is -28.1 kcal/mol.

On to GCGAAATCTCGC ((((....)))), for which the Tm in series [1] was 45.2 °C. In addition, the folding enthalpy in series [2] is -20.3 kcal/mol.

On to GCGAAATTCGC ((((...)))), for which, in series [1], the Tm is 43.1 °C. Besides, the folding enthalpy in series [2] was -18.2 kcal/mol.

Consider GCGAACCCTCGC ((((....)))), for which, in series [1], the Tm turned out to be 47 °C. For the same sequence, the folding enthalpy in series [2] was -23.2 kcal/mol.

GCGAACGAAAGTTACCGC ((((((....)))..))): the Tm in series [1] worked out at 37.7 °C. The folding enthalpy in series [2] was -22.1 kcal/mol.

For the sequence GCGAACGAAAGTTCACGC ((((((....)))..))), the Tm in series [1] stood at 48.9 °C. Besides, the folding enthalpy in series [2] is -22.9 kcal/mol.

In the case of GCGAACGAAAGTTCTCGC ((((((....)))..))), in series [1], the Tm came out at 45.6 °C. The folding enthalpy in series [2] is -18.8 kcal/mol.

As to GCGAACGAAAGTTGCCGC ((((((....)))..))), the Tm in series [1] is 42.4 °C. For the same sequence, the folding enthalpy in series [2] was -16.6 kcal/mol.

With GCGAACGAAAGTTGCGC ((((((....))).))), in series [1], the Tm came out at 53.9 °C. In addition, the folding enthalpy in series [2] is -36.9 kcal/mol.
